Calls of active or inactive are those of the source. The rule behind the calls is not given here.
Key:
HCT-116 [1] = assay: Induction of apoptosis in human HCT116 cells assessed as up-regulation of p53 phosphorylation up to 2 uM after 48 hrs by Western blot analysis; type: functional, cell-based
[2] = target: T1, RecQ-like DNA helicase BLM (Homo sapiens, UniProt P54132); assay: Inhibition of BLM in human HCT116 cells assessed as induction of RAD51 foci accumulation on gamma-H2AX foci at 1 to 2 after 24 hrs by immunofluorescence assay; type: cell-based
Method in brief: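 HCT116 cells treated 24 h, fixed in 4% paraformaldehyde, permeabilised with 0.5% Triton X-100, blocked in 5% goat serum. Stained with γ-H2AX and RAD51 antibodies overnight at 4 °C, Alexa 488/647 secondaries and DAPI. Imaged by confocal microscopy for foci co-localisation.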

HCT-116 [3] = assay: Antiproliferative activity against human HCT116 cells after 24 hrs by MTT assay; type: functional, cell-based; conditions: in the assay text read “48 hrs” for “24 hrs”
Method in brief: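 HCT116 cells (5×10^3/well) grown 24 h, then exposed to 0–50 μM test agent; for knockdown, cells pre-treated with 50 nM BLM siRNA for 24 h first.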

[4] = target: T1, RecQ-like DNA helicase BLM; assay: Inhibition of BLM (unknown origin) assessed as increase in RAD51-ssDNA filaments up to 5 uM after 24 hrs by ELISA based DNA exchange activity assay
[5] = target: T1, RecQ-like DNA helicase BLM; assay: Inhibition of BLM recruitment to DSB sites on HRR in human HCT116 cells at 0.5 to 1 uM after 48 hrs by ChIP assay; type: cell-based
Method in brief: (§1)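 HCT116 cells co-transfected with HRR(−) reporter DSB model (or chromosomal I-SceI DSBs) and I-SceI; after 24 h given 0–2 μM ligand for 24 h. Crosslinked in 1% formaldehyde, chromatin digested by micrococcal nuclease to 0.2–0.5 kb, IP with anti-BLM or anti-RAD51 (IgG control). qPCR at DSB sites, normalised to untreated; triplicate.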

[6] = target: T1, RecQ-like DNA helicase BLM; assay: Inhibition of BLM in human HCT116 cells assessed as induction of RAD51 recruitment to DSB sites on HRR at 0.5 to 1 uM after 48 hrs by ChIP assay; type: cell-based; method in brief: as §1
[7] = tested on: RecQ-like DNA helicase BLM (Homo sapiens), P54132 [M1111A]; assay: Inhibition of His-tagged BLM M1111A mutant (unknown origin) binding to DNA assessed as effect on unbound DNA
Method in brief: (§2)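 Biotinylated forked DNA (50 nM) immobilised on streptavidin plates overnight at 4 °C. BLM or mutant (100 nM final) premixed with serially halved ligand in 3% BSA blocking buffer, ≤1% DMSO, 1 h on ice. Applied to the blocked plate for 1 h at 37 °C. Bound BLM detected with anti-BLM and HRP secondary, TMB, A450; Hill fit.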

HCT-116 [8] = assay: Induction of apoptosis in human HCT116 cells assessed as apoptotic cells at 2 uM after 48 hrs by Hoechst/propidium iodide-staining based flow cytometry (reference value: 1.09%); type: functional
HCT-116 [9] = assay: Induction of apoptosis in human HCT116 cells assessed as increase in cleaved PARP expression at 2 uM after 48 hrs by Western blot analysis; type: functional, cell-based
Method in brief: (§3)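 HCT116 cells treated with ligand (DNA-damage proteins 24 h, apoptosis proteins 48 h), lysed in RIPA at 4 °C. 40 μg protein per lane resolved by SDS-PAGE, blotted to PVDF, probed with damage and apoptosis antibody panels; β-actin loading control; chemiluminescent detection.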

[10] = target: T1, RecQ-like DNA helicase BLM; assay: Inhibition of His-tagged BLM (unknown origin) expressed in Escherichia coli BL21 (DE3) assessed as reduction in BLM helicase unwinding activity at 1 uM using 5'-biotin labeled forked-DNA as substrate after 1 hr by PAGE analysis
Method in brief: (§4)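 BLM642-1296 (His-tagged, E. coli BL21(DE3)) preincubated with ligand (1.0, 10, 50 μM; ≤1% DMSO) for 1 h at 4 °C. Reaction: 8 nM annealed 5′-biotin duplex forked DNA, 32 nM BLM, 2 mM ATP, 0.1% BSA, 1 h.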

HCT-116 [11] = assay: Induction of apoptosis in human HCT116 cells assessed as up-regulation of CHK1 phosphorylation up to 2 uM after 24 hrs by Western blot analysis
[12] = tested on: RecQ-like DNA helicase BLM (Homo sapiens), P54132 [E1143A]; assay: Inhibition of His-tagged BLM E1143A mutant (unknown origin) binding to DNA assessed as effect on unbound DNA; method in brief: as §2
[13] = target: T1, RecQ-like DNA helicase BLM; assay: Inhibition of His-tagged BLM (unknown origin) expressed in Escherichia coli BL21 (DE3) assessed as reduction in BLM helicase unwinding activity at 50 uM using 5'-biotin labeled forked-DNA as substrate after 1 hr by PAGE analysis; method in brief: as §4
[14] = target: T1, RecQ-like DNA helicase BLM; assay: Inhibition of His-tagged BLM (unknown origin) expressed in Escherichia coli BL21 (DE3) assessed as reduction in BLM helicase unwinding activity using 5'-biotin labeled forked-DNA as substrate after 1 hr by PAGE analysis
HCT-116 [15] = assay: Effect on RAD51 protein expression in human HCT116 cells at 1 to 2 after 24 hrs; type: functional, cell-based; method in brief: as §3
[16] = target: T1, RecQ-like DNA helicase BLM; assay: Inhibition of BLM in human HCT116 cells assessed as induction of HRR up-regulation at 1 uM after 24 hrs by GFP-based flow cytometry relative to untreated control; type: cell-based
Method in brief: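 HCT116 cells (2×10^5) co-transfected with DR-GFP HRR reporter and I-SceI plasmid; 24 h later treated with 0–2 μM ligand (reference 0–50 μM); BLM siRNA knockdown where stated. GFP-positive cells counted by flow cytometry and normalised to untreated; triplicate, mean ± SD.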

HCT-116 [17] = assay: Induction of apoptosis in human HCT116 cells assessed as apoptotic cells after 48 hrs by Hoechst/propidium iodide-staining based flow cytometry; type: functional, cell-based
HCT-116 [18] = assay: Antiproliferative activity against human HCT116 cells up to 2 uM incubated up to 15 days by MTT assay; type: functional, cell-based
[19] = target: T1, RecQ-like DNA helicase BLM; assay: Binding affinity to His-tagged BLM (642 to 1296 residues) (unknown origin) expressed in Escherichia coli BL21 (DE3) by ITC assay
Method in brief: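 ITC at 25 °C in 2 mM MgCl2, 10 mM KH2PO4, pH 7.5: ligand (0.6 mM, syringe) titrated in 10 μL injections, 300 s apart, into BLM642-1296 wild-type or point mutant, or DNA (0.04 mM, cell). His-tagged BLM from E. coli BL21(DE3), induced with […] at 16 °C for 24 h. Heats integrated, fitted to 1:1 model for KD.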

[20] = target: T1, RecQ-like DNA helicase BLM; assay: Inhibition of His-tagged BLM (unknown origin) expressed in Escherichia coli BL21 (DE3) assessed as reduction in BLM helicase unwinding activity at 10 uM using 5'-biotin labeled forked-DNA as substrate after 1 hr by PAGE analysis; method in brief: as §4
[21] = target: T1, RecQ-like DNA helicase BLM; assay: Inhibition of 5'-biotin labeled forked-DNA binding to BLM in human HCT116 cells assessed as increase in unbound DNA levels at 1 uM after 1 hr by Western blot-based pull down assay; type: cell-based
Method in brief: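 Biotinylated duplex forked DNA loaded on streptavidin magnetic beads overnight at 4 °C. HCT116 RIPA lysate incubated with beads plus ligand for 1 h at 25 °C. Bead eluate and supernatant analysed for BLM by SDS-PAGE/western blot.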

T1 sequence (P54132 whole entry): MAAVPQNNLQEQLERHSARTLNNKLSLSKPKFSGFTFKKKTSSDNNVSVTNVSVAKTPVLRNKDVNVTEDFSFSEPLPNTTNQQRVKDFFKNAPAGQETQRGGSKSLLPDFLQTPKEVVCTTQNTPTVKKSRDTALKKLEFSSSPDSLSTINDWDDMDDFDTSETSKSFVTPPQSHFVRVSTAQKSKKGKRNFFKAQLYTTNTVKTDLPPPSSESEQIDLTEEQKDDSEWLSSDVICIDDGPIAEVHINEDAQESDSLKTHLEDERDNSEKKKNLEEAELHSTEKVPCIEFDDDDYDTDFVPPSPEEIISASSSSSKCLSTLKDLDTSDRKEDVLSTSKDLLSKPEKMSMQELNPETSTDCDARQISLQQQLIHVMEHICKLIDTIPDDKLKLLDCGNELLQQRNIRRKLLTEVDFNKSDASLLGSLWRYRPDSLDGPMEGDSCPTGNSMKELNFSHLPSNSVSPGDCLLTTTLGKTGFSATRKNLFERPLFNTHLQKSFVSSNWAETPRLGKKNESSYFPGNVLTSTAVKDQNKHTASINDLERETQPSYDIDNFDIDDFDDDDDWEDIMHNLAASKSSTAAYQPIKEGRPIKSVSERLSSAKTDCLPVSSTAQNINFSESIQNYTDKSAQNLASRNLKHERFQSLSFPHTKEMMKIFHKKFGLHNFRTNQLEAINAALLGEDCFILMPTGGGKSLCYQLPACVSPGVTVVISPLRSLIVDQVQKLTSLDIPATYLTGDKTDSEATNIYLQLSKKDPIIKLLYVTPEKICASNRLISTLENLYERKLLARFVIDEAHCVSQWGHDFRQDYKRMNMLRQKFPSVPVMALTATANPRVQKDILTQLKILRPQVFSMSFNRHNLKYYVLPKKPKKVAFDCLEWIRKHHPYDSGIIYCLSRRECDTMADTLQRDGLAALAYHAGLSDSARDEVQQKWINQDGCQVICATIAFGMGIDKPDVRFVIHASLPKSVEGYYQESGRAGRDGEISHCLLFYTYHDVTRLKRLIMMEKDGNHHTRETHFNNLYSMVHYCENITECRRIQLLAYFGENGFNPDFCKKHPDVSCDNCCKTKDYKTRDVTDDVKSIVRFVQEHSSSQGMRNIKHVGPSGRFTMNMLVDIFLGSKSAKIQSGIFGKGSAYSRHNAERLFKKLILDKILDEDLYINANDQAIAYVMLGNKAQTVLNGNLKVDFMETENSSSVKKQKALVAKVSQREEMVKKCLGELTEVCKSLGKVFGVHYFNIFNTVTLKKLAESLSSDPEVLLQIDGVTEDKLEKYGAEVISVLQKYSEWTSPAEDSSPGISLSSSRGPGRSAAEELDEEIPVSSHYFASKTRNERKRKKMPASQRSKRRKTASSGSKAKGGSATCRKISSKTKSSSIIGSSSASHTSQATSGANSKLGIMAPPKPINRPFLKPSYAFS
RecQ-like DNA helicase BLM (Homo sapiens), P54132 [E1143A], sequence (P54132 whole entry E1143A): as the sequence (P54132 whole entry) above, with E1143A counted along it
RecQ-like DNA helicase BLM (Homo sapiens), P54132 [M1111A], sequence (P54132 whole entry M1111A): as the sequence (P54132 whole entry) above, with M1111A counted along it

In the case of `CCN(CC)CCCNc1cc2nc3n(c(=O)c2cc1F)CC/C3=C\c1ccc(C(C)C)cc1`, the Activity (HCT-116 [1]) is reported as “Dose-dependent effect”, the inhibition [2] is reported as “Active” and the Activity (HCT-116 [3]) is reported as “Dose-dependent effect”. For the same compound, the inhibition [4] was “Dose-dependent effect”, the inhibition [5] was “Active” and the inhibition [6] was “Active”. For the same compound, the inhibition [7] was “inactive”, the Activity (HCT-116 [8]) was 71.59% and the Activity (HCT-116 [9]) was “Active”. For the same compound, the inhibition [10] was “Active”, the Activity (HCT-116 [11]) was “Dose-dependent effect” and the inhibition [12] was “inactive”. The inhibition [13] was “Active”, the IC50 [14] was 950 nM and the Activity (HCT-116 [15]) was “inactive”. For the same compound, the fold change (FC) [16] was < 3, the Activity (HCT-116 [17]) was “Dose-dependent effect” and the Activity (HCT-116 [18]) was “Active”. The Kd [19] was 1800 nM, the inhibition [20] was “Active” and the inhibition [21] was 84.3%.
